Source: ChEMBL document CHEMBL1124802 (J Med Chem, 1990)

Experiments:
[1] = biological target: D(2) dopamine receptor (Rattus norvegicus, UniProt P61169); experiment: Displacement of [3H]- -spiperone from Dopamine receptor D2 in rat striatum
Outline: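 Same rat striatal membrane preparation and buffer (50 mM HEPES, 4 mM MgCl2, pH 7.4). Competition with [3H]spiperone in 1.0 mL at 37 °C for 15 min. Nonspecific binding defined with 1 µM chlorpromazine. Bound ligand collected by glass-fibre filtration and counted by scintillation; protein measured by Lowry.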

[2] = biological target: D(1A) dopamine receptor (Rattus norvegicus, UniProt P18901); experiment: Displacement of [3H]- #NAME? from binding Dopamine receptor D1 in rat striatum
Sequence of D(1A) dopamine receptor (P18901 whole entry): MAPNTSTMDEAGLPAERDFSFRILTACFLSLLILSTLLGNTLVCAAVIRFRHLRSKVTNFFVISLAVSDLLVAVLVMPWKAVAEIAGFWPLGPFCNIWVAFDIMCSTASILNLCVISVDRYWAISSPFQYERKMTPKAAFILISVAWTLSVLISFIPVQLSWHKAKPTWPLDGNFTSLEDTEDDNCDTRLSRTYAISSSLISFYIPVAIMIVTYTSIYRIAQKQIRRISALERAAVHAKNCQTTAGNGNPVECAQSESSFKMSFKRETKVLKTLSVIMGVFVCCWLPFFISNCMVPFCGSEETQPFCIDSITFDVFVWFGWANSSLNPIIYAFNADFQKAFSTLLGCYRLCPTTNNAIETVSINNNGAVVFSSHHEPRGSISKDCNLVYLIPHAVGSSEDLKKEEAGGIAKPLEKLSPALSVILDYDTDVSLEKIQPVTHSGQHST
Outline: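 Rat striatal membranes, homogenised and washed twice by centrifugation in ice-cold 50 mM HEPES with 4 mM MgCl2, pH 7.4, at about 2 mg wet weight/mL. Competition with the tritiated selective D1 antagonist in 1.0 mL of the same buffer, 37 °C for 15 min. Nonspecific binding defined with 1 µM of the unlabelled antagonist. Filtration and scintillation counting; protein measured by Lowry.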

[3] = Percentage maximum stimulation adenylate cyclase was measured versus DA
Outline: (§1)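 Rat striatum homogenised in HEPES/EGTA buffer. […] Stopped with SDS, then ZnSO4/Ba(OH)2 precipitation. [32P]cAMP isolated by HPLC with UV-tracked internal standard and counted; percent stimulation calculated from peak areas and radioactivity.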

[4] = Stimulation of Adenylate cyclase from rat striatal membranes; assay type: cell membranes, Membrane; outline: as §1

Sequence of D(2) dopamine receptor (P61169 whole entry): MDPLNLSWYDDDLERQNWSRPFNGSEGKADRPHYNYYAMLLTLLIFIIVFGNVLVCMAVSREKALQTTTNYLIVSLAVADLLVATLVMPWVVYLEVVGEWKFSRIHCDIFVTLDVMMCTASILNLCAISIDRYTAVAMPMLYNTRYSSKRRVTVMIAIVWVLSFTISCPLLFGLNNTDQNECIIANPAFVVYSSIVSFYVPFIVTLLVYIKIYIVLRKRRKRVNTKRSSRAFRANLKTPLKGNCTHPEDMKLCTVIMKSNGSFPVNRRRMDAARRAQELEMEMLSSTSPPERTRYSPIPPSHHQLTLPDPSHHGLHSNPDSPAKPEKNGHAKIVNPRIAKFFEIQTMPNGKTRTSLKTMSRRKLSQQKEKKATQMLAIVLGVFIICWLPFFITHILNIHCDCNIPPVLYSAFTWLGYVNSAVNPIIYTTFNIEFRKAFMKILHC

Structure (SMILES) | IC50 [1] | IC50 [2] | Max stimulation [3] | EC50 [4]
Oc1cc2c(cc1O)CC(NCc1ccccc1)CC2 (configuration not stated) | 290 nM | > 5000 nM | 25 | –
Oc1cc2c(cc1O)[C@@H]1c3ccccc3CN[C@@H]1CC2 | – | – | 17 | –
CN1CCc2cc(Cl)c(O)cc2[C@@H](c2ccccc2)C1 | – | – | 0 | –
CN1Cc2ccccc2[C@@H]2c3cc(O)c(O)cc3CC[C@H]21 | 136 nM | 91 nM | 63 | 1000 nM
Oc1cc2c(cc1O)[C@H]1c3ccccc3CN[C@@H]1CC2 [DIHYDREXIDINE] | – | – | 120 | 70 nM
Oc1cc2c(cc1O)[C@@H](c1ccccc1)CNCC2 [(R)-SKF-38393] | – | – | 50 | 100 nM
Oc1ccc([C@@H]2CNCc3sccc32)cc1O | 285 nM | 120 nM | 120 | 700 nM
NCCc1ccc(O)c(O)c1 [DOPAMINE] | – | – | 100 | 5000 nM
Oc1cc2c(cc1O)[C@H]1CCCN[C@@H]1CC2 | 68 nM | > 5000 nM | 33 | > 10 nM
CCCN1Cc2ccccc2[C@@H]2c3cc(O)c(O)cc3CC[C@H]21 | 53 nM | 651 nM | 32 | > 10 nM
